PKA-R2B activ – PKA-R2B complex activation | activation, % at 11.4 µM | P22694+P31323 | AID 504700 | PKA-R2B holoenzyme dissociation, Cy5-IP20 fluorescence polarization; R2B truncated from residue 108, S112A mutant; 0% DMSO only, 100% 113 µM cGMP | 340,000 tested, 0.079% active;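 active means activation above a cutoff set at the mean over all compounds plus 3 SD, cut at about 18% in these data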;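 further: higher means more holoenzyme dissociation and a rise in polarization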
Target sequence (P31323 whole entry, looked up, other chains not shown, the tested form may be a part): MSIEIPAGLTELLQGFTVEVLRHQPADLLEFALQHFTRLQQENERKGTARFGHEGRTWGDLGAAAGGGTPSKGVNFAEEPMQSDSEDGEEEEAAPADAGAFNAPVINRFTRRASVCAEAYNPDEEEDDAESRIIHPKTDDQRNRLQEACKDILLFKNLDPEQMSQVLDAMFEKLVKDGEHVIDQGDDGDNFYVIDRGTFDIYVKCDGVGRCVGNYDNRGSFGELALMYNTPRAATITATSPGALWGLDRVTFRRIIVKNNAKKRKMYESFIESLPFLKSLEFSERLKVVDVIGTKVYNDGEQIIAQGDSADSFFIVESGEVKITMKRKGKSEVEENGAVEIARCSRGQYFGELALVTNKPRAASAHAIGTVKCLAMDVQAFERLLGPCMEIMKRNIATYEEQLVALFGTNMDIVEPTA
PKA-R1A activ – activators of PKA-R1A complex. P00514+P68181. PKA-R1A dissociation, Cy5-IP20 fluorescence polarization; scaled: DMSO 0%, 113 µM cGMP 100%. activation, % at 11.4 µM. 340,000 tested, 0.083% active. AID 504707;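 active means percent activation above the mean of all tested compounds plus 3 SD, cut at about 19% in these data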;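 further: higher means more PKAc released from R1A so a rise in polarization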
bovine MsrA act – activates bovine MsrA enzyme; activation, % at 10.6 µM; AID 602163; purified bovine MsrA, absorbance read-out; 360,000 tested, 0.3% active; in the data active means activation above about 7.5%;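 further: 0% = vehicle and 100% = reference activator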
MsrA inhibitor – bovine MsrA inhibition. purified bovine MsrA, absorbance read-out. inhibition, % at 15.5 µM. 360,000 tested, 0.75% active; in the data active means inhibition above about 4.5%;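 further: 0% = vehicle wells with enzyme and 100% = reference inhibitor wells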
IMP-1 inhibitor – blocks Pseudomonas aeruginosa IMP-1 metallo-beta-lactamase | purified IMP-1, nitrocefin hydrolysis, epi-absorbance fluorescence | inhibition, % at 5.6 µM | 290,000 tested, 0.45% active | AID 1556;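 active means inhibition above the mean plus 3 SD of all compounds in the same screening run, cut at about 4.5% in these data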;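 further: 0% = IMP-1 with DMSO and 100% = DMSO wells lacking enzyme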
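Material – recombinant IMP-1 enzyme, purified · Amount – IMP-1 0.2 nM before substrate addition · Medium – HEPES buffer pH 7.1 with ZnSO4 and Brij 35 · Timing – 25 °C, 15 min preincubation, 25 min reaction · Measured by – plate fluorescence quenching by hydrolysis product, ex 480/em 530 nm · Read-out – percent enzyme inhibition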
VIM-2 inh – blocks Pseudomonas aeruginosa VIM-2 metallo-beta-lactamase | purified VIM-2, nitrocefin hydrolysis, epi-absorbance fluorescence | inhibition, % at 5.6 µM | 290,000 tested, 0.89% active;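 active means inhibition above the mean of all tested compounds plus 3 SD, cutoff set per screening run, cut at about 7.5% in these data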;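 further: red hydrolysis product quenches plate fluorescence so inhibitors raise well fluorescence; 0% = enzyme with DMSO and 100% = DMSO without enzyme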
Numbers without * were called inactive; · = no result shown. Sampled rows, rich in hits. Any-hit rate of the full collection: about 2.1%.

SMILES | PKA-R2B activ | PKA-R1A activ | bovine MsrA act | MsrA inhibitor | IMP-1 inhibitor | VIM-2 inh
CC(C)(C)N(Cc1ccccc1)C(=O)COC(=O)c1ccc(N2CCCC2=O)cc1 | -5 | 0 | -3 | 0 | · | ·
Cc1nc(CCNC(=O)CC2C(=O)NCCN2Cc2ccccc2)sc1C (stereo unspecified) | 6 | -9 | -9 | -1 | 5.0* | -1
COC1=CC(=O)c2ccccc2C1=O | -1 | 1 | 14* | · | · | ·
NC(=O)C1CCN(C(=O)Cc2ccc(-c3ccccc3)cc2)CC1 | -9 | -3 | -1 | 1 | 9.7* | -1
CCC(=O)Nc1ccc(C(=O)CSc2nnc(-c3ccccc3F)n2C2CC2)cc1 | -17 | 9 | 1 | 0 | 5.5* | 2
C=CCOc1ccc(/C=C2\SC(=S)N(NS(=O)(=O)c3ccc(C)cc3)C2=O)cc1 | -3 | 0 | 0 | 2 | -4 | -6
CCOC(=O)CN1N=C(/C=C/c2ccc(OC)cc2)CCC1=O | 3 | -2 | -10 | 6.1* | -3 | -6
O=c1[nH]ncc(N/N=C\c2cccnc2)c1Cl | -7 | 0 | -3 | 2 | -4 | -1
Cc1cc(OCC(=O)OC(C)C(=O)NC2CC2)c(C(C)C)cc1Cl (stereo unspecified) | -2 | 3 | 0 | -1 | · | ·
COc1ccc2nc(Nc3ccc4c(c3)OCO4)sc2c1 | 3 | -2 | -3 | 1 | -2 | -3
Cc1ccccc1CN1CCN(Cc2cc(=O)c3ccccc3[nH]2)CC1CCO (stereo unspecified) | 3 | -3 | -3 | 2 | 8.3* | -2
Cn1c(C(=O)NCCCN2CCc3ccccc3C2)cc2c(=O)n(C)c3ccccc3c21 | 1 | -9 | -2 | 0 | -3 | 9.8*
CCCn1c(SCC(=O)N2CCCCC2)nc2c1c(=O)n(C)c(=O)n2C | -3 | -2 | -6 | 0 | 0 | 1
CCOC(=O)/C(C#N)=C/c1ccc(-c2ccsc2C(=O)OC)o1 | -5 | -10 | -3 | -2 | -2 | -4
C=CCSc1nc2ccccc2n2cnnc12 | -14 | 4 | -1 | 2 | -1 | 10*
Cc1ccccc1CSc1nnc([C@@H]2CCCN2)o1 | 8 | -8 | -10 | -1 | 5.7* | 0
CN(Cc1ccccc1)Cc1cc(=O)oc2ccc3ccccc3c12 | · | · | -3 | 0 | · | ·
O=C(N=Nc1c(O)n(Cc2ccccc2)c2ccccc12)c1ccncc1 | 0 | 3 | -5 | 2 | 0 | 11*
COc1ccc(Cl)cc1NC(=O)Cn1c(C)csc1=O | -1 | 4 | -2 | -1 | · | ·
CC1CC(C)CN(C(=O)CN2C(=O)NC3(CCCCCCC3)C2=O)C1 (stereo unspecified) | -1 | -2 | -1 | -1 | · | ·
CCN(CC)C(=O)c1ccc(/C=C/c2c[nH]c3ccccc23)[n+](C)c1 | -3 | 6 | -1 | 1 | 4.8* | 6
O=C(OCc1nnc(-c2ccc(Cl)cc2)o1)c1ccc(=O)n(Cc2ccccc2)n1 | -5 | -4 | 0 | -1 | 4.8* | -6
CCCc1[nH][nH]c(=O)c1C(c1ccccc1)C(C#N)C#N (stereo unspecified) | 3 | -4 | -2 | 2 | 3 | 9.1*
Cc1[nH]c2ccccc2c1/C=C/C(=O)c1ccncc1 | -8 | -9 | -2 | -1 | 0 | 8.5*
O=C(NC1CCCCC1)C(c1ccccc1F)n1c(=O)c(-c2cc3ccccc3[nH]2)nc2ccccc21 (stereo unspecified) | · | · | · | 0 | · | ·
SMILES | PKA-R2B activ | PKA-R1A activ | bovine MsrA act | MsrA inhibitor | IMP-1 inhibitor | VIM-2 inh
COc1ccc(-c2nc(CS(=O)(=O)CC(=O)NCCc3ccc(C)cc3)c(C)o2)cc1 | -3 | -3 | -1 | 0 | 6.2* | -1
COCc1cc(N2CCN(C(=O)OC(C)(C)C)C[C@@H]2C)ccc1N1CC[C@H](O)C1 | · | · | · | -1 | · | ·
COC(=O)[C@@]12C[C@@H](CC(=O)N3CCOCC3)C(=O)N(CCc3ccc(OC)c(OC)c3)C1=CCC(C)(C)C2 | · | · | · | 1 | · | ·
CCc1n[nH]c(=S)n1/N=C/c1cc(OC)cc([N+](=O)[O-])c1O | -3 | -14 | -2 | 0 | 4.6* | -1
COc1ccc(/C=C2\Sc3ccc(C(=O)NCCCN4CCCC4)cc3N(C)C2=O)cc1OC | -2 | -1 | -8 | 1 | -1 | 11*
Cn1c2ccccc2c2nnc(SCC(N)=O)nc21 | -5 | 1 | -12 | 2 | -3 | 8.0*
C=CCn1c(C)c(/C=C/c2cc[n+](C)cc2)c2ccccc21 | -8 | 1 | 0 | 1 | 4 | 9.3*
CCN(CC(=O)Nc1cc(Cl)ccc1C)C(=O)CSCc1c(C)noc1C | 4 | 3 | -13 | 0 | · | ·
Cc1nc(C)c(C(=O)N/N=C/c2c[nH]c3ccccc23)s1 | -5 | -5 | -2 | · | -5 | -3
CCOc1ccc(N=Cc2c(C)[nH]n(-c3nc4ccccc4[nH]3)c2=O)cc1 | 5 | 6 | -3 | 1 | 7.2* | -3
CC(=O)c1c(C)[nH]c(C(=O)OCC(=O)Nc2ccc3c(c2)OCCO3)c1C | 2 | 0 | -2 | -1 | · | ·
O=C(CCN1C(=O)/C(=C\C=C\c2ccccc2)SC1=S)Nc1ccc(C(=O)O)cc1 | -1 | 1 | -4 | 0 | 8.4* | -1
CN1CCN(C(=O)CCN2C(=O)/C(=C\c3ccc(F)cc3)SC2=S)CC1 | 8 | -2 | 0 | 1 | · | ·
Clc1ccc2c(N/N=C/c3cccnc3)ccnc2c1 | -7 | 5 | -4 | 2 | 1 | 11*
CCOc1ccc(/C=C2/Sc3ccc(C(=O)NCC4CCCO4)cc3N(C)C2=O)cc1OC (stereo unspecified) | 5 | -2 | -3 | 1 | 0 | 8.6*
O=C(O)c1ccc2cccc(O)c2n1 | · | · | -3 | 3 | 0 | 2
COC(=O)c1c(C)oc2c1cc(NS(=O)(=O)c1ccc(C(=O)O)cc1)c1ccccc12 | 2 | 2 | 0 | 1 | 7.3* | 0
Cc1cc(C)n2cc(CSc3nc4ccccc4s3)nc2n1 | -7 | -8 | -1 | 1 | -1 | 10*
Cn1c(C(=O)NC2CC2)cc2c(=O)n(C)c3ccccc3c21 | 2 | -23 | -8 | 0 | 0 | 17*
COC(=O)[C@]12C[C@H](CC(=O)N3CCCCC3)C(=O)N(Cc3ccc4c(c3)OCO4)C1=C[C@H](COCc1ccccc1)O[C@@H]2C | · | · | · | 0 | · | ·
COc1ccc(S(=O)(=O)Nc2ccc(O)c(Sc3ncn[nH]3)c2)cc1 | 14 | -4 | -15 | 1 | -2 | -4
CC1(C)Cc2c(sc3nc(NCCN4CCOCC4)n4ncnc4c23)CO1 | -5 | 16 | -4 | 1 | 16* | 7
